The values that follow come from ChEMBL document CHEMBL1255233, “The P-113 fragment of histatin 5 requires a specific peptide sequence for intracellular translocation in Candida albicans, which is independent of cell wall binding” (Antimicrob Agents Chemother, 2008).

For data set [1], the system named is Candida albicans. In words: Candidacidal activity against Candida albicans CAF4-2 having ssa2delta mutation assessed as cell death at 31.5 uM treated for 1 hr measured after 48 hrs by microdilution plate assay. The class given is functional. Background: Broth dilution looks for growth in wells or tubes with falling amounts of substance.
Data set [2] deals with Candida albicans. In words: Candidacidal activity against Candida albicans CAF4-2 having ssa2delta mutation assessed as cell death below 31.5 uM treated for 1 hr measured after 48 hrs by microdilution plate assay. It is filed as functional, organism-based.
For data set [3], the system named is Candida albicans. The data set is described as follows: Candidacidal activity against Candida albicans CAF4-2 having ssa2delta mutation after 3 hrs by radial diffusion assay. It is filed as functional, organism-based. The method in brief:
(§1)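 Radial diffusion: C. albicans cells incorporated into underlay gels; peptides loaded into wells punched in the gel and incubated overnight. Clear-zone diameters (no growth) converted to cell death and plotted against peptide concentration. Means and SD of three independent experiments.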

The test system of data set [4] is Candida albicans. The data set is described as follows: Candidacidal activity against Candida albicans CAF4-2 having ssa1delta mutation after 3 hrs by radial diffusion assay. It is filed as functional, organism-based. The method in brief: as §1
Data set [5] has as its system Candida albicans. The data set is described as follows: Candidacidal activity against wild type Candida albicans CAF4-2 at >62 uM after 3 hrs by radial diffusion assay. It is filed as functional, organism-based. The method in brief: (§2)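 C. albicans cells grown in YNB were set into underlay gels. Peptides were loaded into punched wells and incubated overnight. Clear-zone diameters (10 units = 1 mm) were plotted against peptide concentration and converted to cell death. Incubation was in 10 mM or 100 mM NaPB. Means and SD from three independent experiments.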

The subject of data set [6] is Candida albicans. In words: Candidacidal activity against wild type Candida albicans CAF4-2 after 3 hrs by radial diffusion assay in presence of 100 mM NaPB. The class given is functional, organism-based. The method in brief:
as §2

In data set [7] the target is Heat shock protein SSA2 (Candida albicans (strain SC5314 / ATCC MYA-2876) (Yeast)) (UniProt P46587). In words: Binding affinity to Candida albicans AKRLIGRKFDDHE region of Ssa2 at 2 uM by chemiluminescence assay. In short, it runs like this: (§3)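 Overlapping Ssa2p peptides spotted on cellulose-β-alanine membranes; methanol rinse, TBS (pH 8.0) washes, 2 h blocking in albumin/biotin-free buffer at room temperature. Biotin-labeled peptide (2 µM) in blocking buffer, 3 h at room temperature, washed; streptavidin-HRP (1:20,000) 1 h; chemiluminescent detection and imaging. Repeatability confirmed by reprobing after regeneration (30 min, 50°C).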

Data set [8] deals with Candida albicans. The data set is described as follows: Candidacidal activity against wild type Candida albicans CAF4-2 at >62 uM after 3 hrs by radial diffusion assay in presence of 100 mM NaPB. It is filed as functional, organism-based. The method in brief: as §2
The subject of data set [9] is Candida albicans. The data set is described as follows: Candidacidal activity against wild type Candida albicans CAF4-2 after 3 hrs by radial diffusion assay in presence of 10 mM NaPB. It is filed as functional, organism-based. In short, it runs like this:
as §2

The test system of data set [10] is Candida albicans. In words: Candidacidal activity against Candida albicans CAF4-2 having ssa1delta mutation assessed as cell death below 31.5 uM treated for 1 hr measured after 48 hrs by microdilution plate assay. It is filed as functional, organism-based.
For data set [11], the system named is Candida albicans. The data set is described as follows: Candidacidal activity against wild type Candida albicans CAF4-2 assessed as cell death at 31.5 uM treated for 1 hr measured after 48 hrs by microdilution plate assay. It is filed as functional.
Data set [12] has as its target Heat shock protein SSA2 (Candida albicans (strain SC5314 / ATCC MYA-2876) (Yeast)) (UniProt P46587). In words: Binding affinity to Candida albicans KRKNKKDISTNQR region of Ssa2 at 2 uM by chemiluminescence assay. The method in brief: as §3
Data set [13] relates to Candida albicans. The data set is described as follows: Candidacidal activity against Candida albicans CAF4-2 having ssa1delta mutation assessed as cell death at 31.5 uM treated for 1 hr measured after 48 hrs by microdilution plate assay. The class given is functional.
Data set [14] deals with Candida albicans. The data set is described as follows: Candidacidal activity against wild type Candida albicans CAF4-2 assessed as cell death below 31.5 uM treated for 1 hr measured after 48 hrs by microdilution plate assay. It is filed as functional, organism-based. In short, it runs like this:
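Candidacidal microdilution assay: 1 x 10^6 cells exposed to peptide for 1 h, diluted to quench, plated on YNB agar. Loss of viability = [1 − (colonies treated/colonies control)] x 100. Means and SD from three independent experiments.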

In data set [15] the test system is Candida albicans. In words: Candidacidal activity against wild type Candida albicans CAF4-2 after 3 hrs by radial diffusion assay. It is filed as functional, organism-based. The method in brief: as §2
A short description of data set [16]: Drug uptake in Candida albicans CAF4-2 having ssa2delta mutation cytoplasmic extract assessed per 10^7 cells at 31.5 uM upto 30 mins by SDS-PAGE in presence of 10 mM NaPB. The class given is ADME, Cytoplasm. The note with it: 0.5 h. In short, it runs like this: (§4)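 Cells in 10 mM NaPB with biotin-labeled peptide (31.5–32 µM) at 37°C for 5–90 min. After β-ME cell-wall extraction, cells bead-lysed at 4°C in NaPB with protease inhibitors; cytosol from 13,000 rpm spin. Cytosolic protein (10 µg/lane) on Tricine SDS-PAGE, streptavidin-HRP blot, quantitated against peptide standards.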

The subject of data set [17] is Candida albicans. In words: Drug uptake in Candida albicans CAF4-2 assessed as reduction of free drug in cell supernatant at 31.5 uM after 15 mins by slot blot assay. The class given is ADME, organism-based. Conditions: in vivo, 0.25 h. The method in brief:
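Early-log cells (1 x 10^8) were washed and suspended in 10 mM NaPB with biotin-labeled peptide (31.5 µM) for 5–90 min with shaking. After centrifugation at 4°C, supernatants were applied to PVDF by slot blot. The membrane was blocked in 3% milk/TBST, probed with streptavidin-HRP (1:1,000), and developed for remaining free peptide.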

The subject of data set [18] is Candida albicans. In words: Drug uptake in Candida albicans CAF4-2 having ssa2delta mutation assessed as reduction of free drug in cell supernatant at 31.5 uM after 30 mins by slot blot assay. The class given is ADME, organism-based. Conditions: in vivo, 0.5 h. The method in brief: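 Supernatant depletion: wt and ssa2 cells (1 x 10^8 in 1 ml 10 mM NaPB) incubated with 31.5 µM biotin-labeled peptide for 5–90 min with shaking. Cells pelleted at 4°C; 50 µl of supernatant slot-blotted onto PVDF, blocked with milk, probed with streptavidin-HRP. Buffer-only cells used as control.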

The nature of data set [19]: Drug uptake in Candida albicans CAF4-2 cytoplasmic extract assessed per 10^7 cells at 31.5 uM after 90 mins by SDS-PAGE in presence of 10 mM NaPB. The class given is ADME, Cytoplasm. Conditions: 1.5 h. The method in brief: (§5)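 Wild-type or ssa2 cells were incubated with biotin-labeled peptide (31.5 µM) in 10 mM NaPB at 37°C for 5–90 min. Cell wall was extracted with 1% β-ME in ammonium carbonate (pH 8.0), 30 min at 37°C. Cytosol was obtained by glass-bead lysis with protease inhibitors. Extracts (10 µg/lane) were run on 16% Tricine SDS-PAGE, blotted, and detected with streptavidin-HRP. Amounts were quantified against peptide standards (0.06125–0.5 µg) and expressed per 10^7 cells.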

Data set [20] in a line: Drug uptake in Candida albicans CAF4-2 cell wall extract at 31.5 uM within 5 mins by SDS-PAGE in presence of 10 mM NaPB. The class given is ADME, cell-based. Conditions: caf4-2, 5 min. The method in brief: as §5
A short description of data set [21]: Drug uptake in Candida albicans CAF4-2 cytoplasm at 31.5 uM within 5 mins by SDS-PAGE in presence of 10 mM NaPB. The class given is ADME. The method in brief: as §4
A short description of data set [22]: Drug uptake in Candida albicans CAF4-2 cytoplasmic extract assessed per 10^7 cells at 31.5 uM within 15 mins by SDS-PAGE in presence of 10 mM NaPB. The class given is ADME, Cytoplasm. Conditions: 0.25 h. The method in brief: as §5
Data set [23] in a line: Drug uptake in Candida albicans CAF4-2 beta-ME extracted cell wall protein assessed per 10^7 cells at 31.5 uM within 5 mins by SDS-PAGE in presence of 10 mM NaPB. The class given is ADME, cell-based. In short, it runs like this: (§6)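 Early-log cells (1 x 10^8) washed and suspended in 10 mM NaPB with 31.5 µM biotin-labeled peptide at 37°C with shaking, sampled at timepoints to 90 min. Cell wall released with 1% β-ME in ammonium carbonate pH 8.0, 30 min, 37°C. Extract run on 16% Tricine SDS-PAGE (10 µg/lane), blotted, detected with streptavidin-HRP, quantitated against peptide standards.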

Data set [24] can be described thus: Drug uptake in Candida albicans CAF4-2 beta-ME extracted cell wall protein assessed per 10^7 cells at 31.5 uM within 15 mins by SDS-PAGE in presence of 10 mM NaPB. It is filed as ADME, cell-based. Conditions: 0.25 h. In short, it runs like this:
as §6

Calls of active or inactive are those of the source. The calls are words filed in the database; no cut-off is given here. Where only a bound is given, the exact number is not on record here.

Chain of Heat shock protein SSA2 (Candida albicans (strain SC5314 / ATCC MYA-2876) (Yeast)) (P46587 whole entry): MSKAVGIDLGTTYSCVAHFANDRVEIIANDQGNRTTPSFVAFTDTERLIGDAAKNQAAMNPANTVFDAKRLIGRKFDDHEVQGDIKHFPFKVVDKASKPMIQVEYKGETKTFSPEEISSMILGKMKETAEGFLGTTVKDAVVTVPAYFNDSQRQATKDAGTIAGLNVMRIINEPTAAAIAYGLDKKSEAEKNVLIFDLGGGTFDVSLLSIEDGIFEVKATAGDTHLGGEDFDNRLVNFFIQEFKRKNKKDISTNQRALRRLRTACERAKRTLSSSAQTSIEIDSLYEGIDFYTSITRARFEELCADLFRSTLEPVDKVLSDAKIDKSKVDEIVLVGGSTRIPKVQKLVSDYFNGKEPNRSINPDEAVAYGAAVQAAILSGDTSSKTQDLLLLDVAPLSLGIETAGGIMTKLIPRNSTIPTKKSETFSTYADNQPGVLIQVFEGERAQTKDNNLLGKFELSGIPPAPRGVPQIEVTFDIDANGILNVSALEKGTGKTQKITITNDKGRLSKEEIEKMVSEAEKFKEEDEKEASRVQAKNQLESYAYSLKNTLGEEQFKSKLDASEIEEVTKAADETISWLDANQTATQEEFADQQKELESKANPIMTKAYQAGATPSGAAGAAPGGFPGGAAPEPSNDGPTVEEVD

Turning to H-AQRHHGYKRQFH-OH [listing 1 of 2 here], the Activity with Candida albicans [1], in the data set with Candida albicans [11] and in the data set on Candida albicans [13] was under 10% each time. The result (in the data set with Candida albicans [2]; with Candida albicans [3]; in the data set on Candida albicans [4]; in the data set with Candida albicans [6]; in [7]; in the data set on Candida albicans [8]) was inactive. The result (in the data set with Candida albicans [10]; in data set [12]; in the data set on Candida albicans [14]; in the data set with Candida albicans [15]) was inactive. The result in the data set with Candida albicans [5] and in the data set on Candida albicans [9] was Active.
Consider H-AKRHHGYKRKFH-OH [listing 1 of 2 here], for which the Drug uptake in data set [16] was under 0.2 µg; with Candida albicans [17] it was “Active”; with Candida albicans [18] it was “Active”; in [19], 0.2 µg; in data set [20], “Active”; in data set [21] it was “Active”. The figures for the Drug uptake in data set [22], in data set [23] and in [24] were 0.26 µg, 0.1 µg and “Active”, respectively.
Regarding H-AKRHHGYKRKFH-OH [listing 2 of 2 here], the results for the Activity in the data set with Candida albicans [1], with Candida albicans [11] and in the data set on Candida albicans [13] were 76%, 90% and 90%, respectively. Further, the outcome with Candida albicans [2], with Candida albicans [3], with Candida albicans [6] and in the data set with Candida albicans [10] was inactive. In addition, the result (in the data set with Candida albicans [4]; in data set [7]; in the data set on Candida albicans [9]; in [12]; in the data set with Candida albicans [15]) was Active.
Consider H-AQRHHGYKRQFH-OH [listing 2 of 2 here], for which the Drug uptake came out at 0.15 µg in data set [23] and 0.2 µg in data set [24].
